# Screening data as filed in PubChem.
# PTK2B oligo ant = blocks oligomerization of human Pyk2 in cells; Q293 cells, Pyk2 FERM NanoBiT luminescence; hits give low values; z-score (the deposit names both 25 µM and 10 µM); 0.83% of 99,000 active;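 active means Z-score of -3 or lower, scaled per plate to the spread of control and sample wells; inactive means z-score above -3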;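 further: negative z-score means lost luminescence so less FERM oligomerization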
# Fibroblast inh = blocks proliferation of human lung fibroblasts. LL 47 human lung fibroblast viability, ATP luminescence; hits give low values. viability, % at 10 µM. 1.1% of 85,000 active;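 active means viability at or below 50% in the single dose screen; inactive means viability above 50%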;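 further: compound exposure lasted 72 h before the ATP readout; 100% = median luminescence of untreated cell-only wells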
#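 test system = LL 47 human lung fibroblasts | amount = 1,150 fibroblasts seeded per well | medium = 15% FBS in IMEM | times = overnight cell rest, 72 h compound treatment at 37 °C | measured by = CellTiter-Glo luminescence measuring cellular ATP | read-out = viability percentage against median untreated-cell control | benchmarks = cell-only wells, no compound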
# HUVEC inhibit = inhibitors of human endothelial cell proliferation; HUVEC proliferation, CellTiter-Glo luminescence, 72 h; hits give low values; viability, % at 10 µM (by protocol); 1.1% of 86,000 active; AID 648;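 active means viability at or below 30%; inactive means viability above 30%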;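 further: 100% = median luminescence of DMSO-only cell control wells on each plate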
# HCT116 PTEN-null = PTEN-deleted cell growth suppression | HCT116 PTEN-null viability, CellTiter-Glo, 60 h; hits give low values | viability, % at 10 µM | 1.2% of 140,000 active;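 active means viability at or below a set limit, 4 SD under the median of all tested compounds, cut at about 3.7% in these data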;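 further: PTEN knockout HCT116 line with beta catenin targeted HCT116 as companion control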
# bCat KO growth = beta-catenin-lacking colon tumor cell growth suppression; 1.5% of 140,000 active; viability, % at 10 µM; AID 818; HCT116 beta-catenin knockout viability, CellTiter-Glo, 60 h; hits give low values;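 active means viability at or under a set limit, the compound median less 4 SD, cut at about 6% in these data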;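 further: 0% = Hyamine 1622 control at 20 µM and 100% = untreated cell control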
# H69AR growth 86K = blocks growth of human H69AR lung tumor cells; H69AR lung tumor viability, ATP luminescence, 72 h; hits give low values; viability, % at 10 µM; 6% of 85,000 active; AID 598;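 active means viability at or below 40%; inactive means viability above 40%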;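 further: multidrug resistant small cell line overexpressing MRP-1 efflux transporter; 100% = mean luminescence of untreated control wells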
# The depositor's hits bear a star; nt = no result shown. The sample as a whole holds a higher share of hits than the screen did.
SMILES,PTK2B oligo ant,Fibroblast inh,HUVEC inhibit,HCT116 PTEN-null,bCat KO growth,H69AR growth 86K
c1ccc(-n2ncc3c(NC4CCCCCC4)ncnc32)cc1,nt,81.6,73.0,nt,nt,48.0
CC(NCCC(c1ccccc1)c1ccccc1)c1ccccc1 (configuration not stated),nt,2.7*,25.9*,4.0,1.9*,0.2*
COc1cc2c(=O)n(Cc3ccccc3)c(=O)n(CC(=O)NCCc3ccccc3)c2cc1OC,0.17,64.5,75.9,32.5,67.3,33.4*
COc1ccc(CNC(=O)c2c(N)n(CCCN3CCOCC3)c3nc4ccccc4nc23)cc1,0.66,92.3,7.0*,1.7*,1.4*,1.2*
CCOc1cccc2cc(C(=O)N3CCc4ccccc43)c(=O)oc12,0.11,93.5,90.8,87.8,89.8,55.1
O=C(NCc1ccco1)C(c1ccccc1)N(CC1CCCO1)C(=O)Cn1nnc2ccccc21 (configuration not stated),1.11,102.2,104.5,87.6,85.1,97.0
O=C(NNS(=O)(=O)c1ccccc1[N+](=O)[O-])c1cccc([N+](=O)[O-])c1,0.05,nt,nt,95.2,86.1,nt
C/C(CC(=O)N1CCN(C=O)CC1)=N\NC(=O)c1cc2ccccc2cc1O,nt,nt,nt,50.9,41.3,nt
COc1cc2nc(NCCCN3CCN(C)CC3)n3nc(-c4ccccc4)nc3c2cc1OC,0.16,87.3,25.1*,1.9*,2.2*,28.4*
COCCCNC(=O)C1CCN(C(=O)Nc2ccc(Cl)cc2)CC1,-0.26,96.2,101.6,94.1,95.3,93.7
CCC(c1nnnn1C1CCCC1)N(Cc1cccs1)Cc1cc2cc(C)ccc2[nH]c1=O (configuration not stated),0.07,74.1,51.2,3.0*,4.0*,4.2*
CCn1c(=O)cc(SCC(=O)NCc2ccco2)c2ccccc21,0.06,88.8,60.3,37.4,23.9,38.6*
COc1ccc(S(=O)(=O)Nc2cc3c(C(C)=O)c(C)oc3c3ccccc23)cc1,0.37,50.6,37.0,19.1,18.9,24.6*
COC(=O)C1=C(C)NC(C)=C(C(=O)OC)C1C(=O)OCC(=O)N1c2ccccc2CC1C (configuration not stated),-0.4,98.6,89.3,95.9,94.2,99.3
COc1cccc(-c2cc3nc(-c4ccccc4)cc(N4CCC5(CC4)OCCO5)n3n2)c1,-1,99.3,70.4,33.1,46.5,68.2
CCSc1nc(-c2ccc(OC)cc2)n(-c2nc3ccccc3s2)n1,-0.67,94.4,98.2,77.4,74.8,84.0
COC(=O)c1ccc(N(C(=O)CNC(=O)c2ccco2)C(C(=O)NC2CCCC2)c2ccco2)cc1 (configuration not stated),-0.59,90.3,96.8,97.1,89.1,95.3
O=C1COc2ccc(C(=O)/C=C/c3ccccc3)cc2N1,nt,nt,nt,7.6,10.1,nt
COc1cccc(-c2nnc3sc(-c4ccccc4)nn23)c1,-0.14,89.2,73.0,78.1,84.9,40.6
CCOC(=O)c1cnc(SCc2nc(N)nc(Nc3ccccc3OC)n2)nc1N,nt,102.5,113.5,89.8,92.9,96.8
O=C1c2cccc3c(N4CCCCC4)ccc(c23)C(=O)N1c1ccc(Cl)cn1,nt,98.0,78.7,nt,nt,31.3*
CC(C)C(=O)N1C2CCC1CC(O)(c1ccc(F)cc1)C2 (configuration not stated),0.93,92.6,103.5,87.7,92.5,92.2
COC(=O)CN1C(c2ccccc2)=Nc2ccc(Cl)cc2C1c1ccccc1 (configuration not stated),-3.05*,nt,nt,63.3,75.5,nt
CC(=O)Nc1ccc(NC2=Nc3ccccc3N3C2=Nc2c(c(C)nn2-c2ccccc2)C3c2ccccc2)cc1 (configuration not stated),-2.63,33.5*,76.0,26.9,21.8,67.3
CCOC(=O)c1ccc(N2C(=O)c3n[nH]c(C)c3C2c2cccnc2)cc1 (configuration not stated),-3.79*,95.4,90.2,103.2,102.9,nt
O=C(CSCc1cccc(Cl)c1)N/N=C/c1ccc(OCC(=O)N2CCCCC2)cc1,-3.41*,nt,nt,71.1,74.0,nt
O=C(CCN1CCc2ccccc21)c1ccc2c(c1)OCCO2,0.71,95.5,100.7,12.4,11.6,92.1
c1ccc(-c2nnc(CN3CCCc4ccccc43)o2)cc1,-0.95,96.4,96.2,90.4,80.3,95.1
COCCn1c(=NC(=O)c2nc3ccccc3s2)sc2cc(S(C)(=O)=O)ccc21,nt,nt,nt,75.2,80.2,nt
Cc1[nH]c2ccccc2c1/C=N/NC(=O)c1cccc(S(=O)(=O)Nc2ccccc2Cl)c1,nt,nt,nt,79.9,82.8,nt
